Results reported in article PMC6810844 (Cellular and molecular life sciences : CMLS, 2019).

Legend:
BoSGBPMLG-A = biological target: T1, BoSGBPMLG-A (Bacteroides ovatus, UniProt A0AAN3A7L1); experiment: isothermal titration calorimetry; assay type: binding; settings: 50 mM sodium phosphate pH 7.0, 25 °C
T1 sequence (A0AAN3A7L1 23-558): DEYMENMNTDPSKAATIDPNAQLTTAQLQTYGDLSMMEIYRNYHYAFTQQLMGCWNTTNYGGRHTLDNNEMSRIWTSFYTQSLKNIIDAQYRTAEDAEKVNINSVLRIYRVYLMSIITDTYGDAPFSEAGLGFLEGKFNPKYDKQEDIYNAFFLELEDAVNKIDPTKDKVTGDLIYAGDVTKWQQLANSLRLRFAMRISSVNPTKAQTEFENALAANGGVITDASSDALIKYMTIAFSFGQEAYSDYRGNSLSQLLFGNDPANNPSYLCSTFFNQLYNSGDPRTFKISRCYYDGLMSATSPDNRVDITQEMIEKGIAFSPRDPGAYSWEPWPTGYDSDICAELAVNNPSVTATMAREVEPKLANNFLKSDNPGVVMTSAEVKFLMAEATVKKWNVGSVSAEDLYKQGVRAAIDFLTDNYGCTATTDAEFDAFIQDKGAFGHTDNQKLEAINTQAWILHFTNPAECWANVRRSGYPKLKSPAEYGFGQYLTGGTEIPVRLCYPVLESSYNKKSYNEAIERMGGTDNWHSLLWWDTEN
How it was run: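 Recombinant His6-tagged protein was expressed in E. coli BL21(DE3), Ni-IMAC purified, and exchanged into 50 mM sodium phosphate pH 7.0. In the cell: 20–100 µM protein at 25 °C, stirred at 280 rpm. Injections: 2 µL, then 24 × 10 µL of 2.5–4.0 mg/mL polysaccharide or 1–2 mM oligosaccharide. Heat recorded. Molar polysaccharide Ka assumed a hexasaccharide motif for MLG and a Glc8-backbone motif for XyG.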

BoSGBPMLG-B = biological target: T2, BoSGBPMLG-B (Bacteroides ovatus, UniProt A0ABU3IRL2); experiment: isothermal titration calorimetry; assay type: binding; settings: 50 mM sodium phosphate pH 7.0, 25 °C; n fixed at 1
T2 sequence (A0ABU3IRL2 22-420): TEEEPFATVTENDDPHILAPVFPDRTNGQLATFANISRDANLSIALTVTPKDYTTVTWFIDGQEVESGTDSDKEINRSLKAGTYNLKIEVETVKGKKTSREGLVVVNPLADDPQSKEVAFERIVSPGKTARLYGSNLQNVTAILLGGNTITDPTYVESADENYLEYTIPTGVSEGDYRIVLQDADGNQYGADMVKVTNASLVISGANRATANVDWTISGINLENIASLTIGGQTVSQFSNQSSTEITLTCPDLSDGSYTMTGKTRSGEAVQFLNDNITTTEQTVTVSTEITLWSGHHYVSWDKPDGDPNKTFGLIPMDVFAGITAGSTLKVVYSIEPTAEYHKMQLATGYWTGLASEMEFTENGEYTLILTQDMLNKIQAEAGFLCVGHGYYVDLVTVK
How it was run: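 His6-tagged protein was produced in E. coli BL21(DE3) and purified by nickel affinity. Titrations ran at 25 °C in 50 mM sodium phosphate pH 7.0, except bMLG, which used 10 mM HEPES pH 7.0. 20–100 µM protein in the cell received one 2 µL injection, then 24 × 10 µL of 2.5–4.0 mg/mL polysaccharide or 1–2 mM oligosaccharide, with stirring at 280 rpm. MLG Ka was converted from g/L assuming a hexasaccharide motif.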

Row | SMILES | Ka (M^-1) / BoSGBPMLG-A (BoSGBPMLG-A; n fixed at 1) | Ka (M^-1) / BoSGBPMLG-B (BoSGBPMLG-B) | Ka (M^-1) / BoSGBPMLG-A (BoSGBPMLG-A)
1 | OC[C@H]1O[C@@H](O[C@H]2[C@H](O)[C@@H](O)[C@H](O[C@H]3[C@H](O)[C@@H](O)[C@H](O[C@H]4[C@H](O)[C@@H](O)[C@H](O[C@H]5[C@H](O)[C@@H](O)[C@H](O[C@H]6[C@H](O)[C@@H](O)C(O)O[C@@H]6CO)O[C@@H]5CO)O[C@@H]4CO)O[C@@H]3CO)O[C@@H]2CO)[C@H](O)[C@@H](O)[C@@H]1O (stereo partly drawn) [Cellohexaose] | (3.39 ± 0.03) × 10^3 | (3.1 ± 0.06) × 10^3 | –
2 | OC[C@H]1O[C@@H](O[C@H]2[C@H](O)[C@@H](O)[C@H](O[C@@H]3[C@@H](O)[C@H](O[C@H]4[C@H](O)[C@@H](O)[C@H](O[C@H]5[C@H](O)[C@@H](O)[C@H](O[C@H]6[C@H](O)[C@@H](CO)OC(O)[C@@H]6O)O[C@@H]5CO)O[C@@H]4CO)O[C@H](CO)[C@H]3O)O[C@@H]2CO)[C@H](O)[C@@H](O)[C@@H]1O (stereo partly drawn) [MLG6, G4G3G4G4G3G] | – | (3.16 ± 0.19) × 10^3 | (1.44 ± 0.04) × 10^4
3 | OC[C@H]1O[C@@H](O[C@H]2[C@H](O)[C@@H](O)[C@H](O[C@H]3[C@H](O)[C@@H](O)[C@H](O[C@@H]4[C@@H](O)[C@H](O[C@H]5[C@H](O)[C@@H](O)[C@H](O[C@H]6[C@H](O)[C@@H](O)[C@H](O[C@H]7[C@H](O)[C@@H](CO)OC(O)[C@@H]7O)O[C@@H]6CO)O[C@@H]5CO)O[C@H](CO)[C@H]4O)O[C@@H]3CO)O[C@@H]2CO)[C@H](O)[C@@H](O)[C@@H]1O (stereo partly drawn) [MLG7, G4G4G3G4G4G3G] | – | (4.69 ± 0.13) × 10^3 | (4.51 ± 0.34) × 10^4
